# Source: ChEMBL document CHEMBL4613248, “Twelfth-Position Deuteration of Nevirapine Reduces 12-Hydroxy-Nevirapine Formation and Nevirapine-Induced Hepatocyte Death” (J Med Chem, 2020)
# Columns and labels:
# [1] = tested on: Hepatocyte; test: Induction of change in SHMT2 protein expression in human primary hepatocytes at 10 uM incubated for 48 hrs by relative-quantitation label-free proteomics analysis relative to NVP; assay type: cell-based
# Method in brief: (§1)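 Cryoplateable pooled human hepatocytes (10 mixed-sex donors per pool; three pools), adhered overnight, then given fresh medium containing compound (10 μM), NVP (10 μM) or vehicle (0.1% DMSO) for 48 h. Lysate reduced (DTT) and alkylated (iodoacetamide), acetone-precipitated and digested with trypsin. Label-free Top10 nanoLC-MS with precursor ion area quantitation; unpaired t test P values, Cohen's d effect size.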
# [2] = tested on: Hepatocyte; test: Induction of change in EXOSC1 protein expression in human primary hepatocytes at 10 uM incubated for 48 hrs by relative-quantitation label-free proteomics analysis relative to NVP; assay type: cell-based; method in brief: as §1
# [3] = tested on: Hepatocyte; test: Induction of change in Slc22a28 protein expression in C57BL/6J mouse primary hepatocytes at 400 uM incubated for 8 hrs by relative-quantitation label-free proteomics analysis relative to NVP; assay type: cell-based
# Method in brief: as §1, with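 “Fresh primary” for “Cryoplateable pooled human”, “from male C57BL/6J mice aged 8–13 weeks,” for “(10 mixed-sex donors per pool; three pools),”, “(400” for “(10”, “(0.2%” for “(0.1%”, “8” for “48”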
# [4] = Drug metabolism in C57BL/6J mouse primary hepatocytes assessed as Cytochrome P450-mediated formation of 3-OHD3NVP at 10 uM incubated for 24 hrs by uHPLC-MS analysis; assay type: ADME, cell-based
# Method in brief: (§2)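 Fresh hepatocytes from male C57BL/6J mice (8–13 weeks), adhered overnight, then 10 μM substrate or vehicle (0.1% DMSO) for 24 h. Medium extracted with acetonitrile (50% final), dried, reconstituted in methanol; uHPLC-Orbitrap targeted SIM plus PRM (monooxygenated metabolites) or high-resolution ions (O-glucuronides, 459.1510/462.1700 ±5 ppm); four experimental replicates.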
# [5] = Drug metabolism in C57BL/6J mouse primary hepatocytes assessed as Cytochrome P450-mediated formation of 2-OHD3NVP at 10 uM incubated for 24 hrs by uHPLC-MS analysis; assay type: ADME, cell-based; method in brief: as §2
# [6] = tested on: Cytochrome P450; test: Drug metabolism in human liver microsomes assessed as Cytochrome P450-mediated formation of 12-OHNVP by measuring Kcat/Km ratio in presence of NADPH regenerating reagents by uHPLC-MS/MS analysis
# Method in brief: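 Pooled human liver microsomes (2.5 mg/mL) in potassium phosphate; substrate (1–400 μM) prewarmed 5 min at 37 °C with NADPH-regenerating system, started with microsomes, 30 min at 37 °C. 12-OH product quantified by uHPLC-MS/MS Orbitrap against 12-OHNVP standard curve made in microsomes without NADPH. Kcat/Km taken as slope of linear rate vs substrate fit at nonsaturating 0–50 μM.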
# [7] = tested on: Hepatocyte; test: Induction of change in Gapdh protein expression in C57BL/6J mouse primary hepatocytes at 400 uM incubated for 8 hrs by relative-quantitation label-free proteomics analysis relative to NVP; assay type: cell-based
# Method in brief: as §1, with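 “Fresh primary” for “Cryoplateable pooled human”, “from male C57BL/6J mice aged 8–13 weeks,” for “(10 mixed-sex donors per pool; three pools),”, “(400” for “(10”, “(0.2%” for “(0.1%”, “8” for “48”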
# [8] = tested on: Hepatocyte; test: Induction of change in MSRA protein expression in human primary hepatocytes at 10 uM incubated for 48 hrs by relative-quantitation label-free proteomics analysis relative to NVP; assay type: cell-based; method in brief: as §1
# [9] = tested on: Hepatocyte; test: Induction of change in MRPL23 protein expression in human primary hepatocytes at 10 uM incubated for 48 hrs by relative-quantitation label-free proteomics analysis relative to NVP; assay type: cell-based; method in brief: as §1
# [10] = tested on: Hepatocyte; test: Induction of change in Acy3 protein expression in C57BL/6J mouse primary hepatocytes at 400 uM incubated for 8 hrs by relative-quantitation label-free proteomics analysis relative to NVP; assay type: cell-based
# Method in brief: as §1, with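 “Fresh primary” for “Cryoplateable pooled human”, “from male C57BL/6J mice aged 8–13 weeks,” for “(10 mixed-sex donors per pool; three pools),”, “(400” for “(10”, “(0.2%” for “(0.1%”, “8” for “48”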
# [11] = tested on: Hepatocyte; test: Induction of change in Fam120A protein expression in C57BL/6J mouse primary hepatocytes at 400 uM incubated for 8 hrs by relative-quantitation label-free proteomics analysis relative to NVP; assay type: cell-based
# Method in brief: as §1, with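 “Fresh primary” for “Cryoplateable pooled human”, “from male C57BL/6J mice aged 8–13 weeks,” for “(10 mixed-sex donors per pool; three pools),”, “(400” for “(10”, “(0.2%” for “(0.1%”, “8” for “48”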
# [12] = tested on: Cytochrome P450; test: Drug metabolism in human liver microsomes assessed as Cytochrome P450-mediated formation of 12-OHNVP at 10 uM […] in presence of CYP2C19 inhibitor (+)-N-3-benzyl-nirvanol and NADPH regenerating reagents by uHPLC-MS analysis; assay type: ADME
# [13] = tested on: Cytochrome P450; test: Drug metabolism in human primary hepatocytes assessed as Cytochrome P450-mediated formation of 8-OHNVP at 10 uM incubated for 24 to 48 hrs by uHPLC-MS analysis; assay type: ADME, cell-based
# Method in brief: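 Cryoplateable pooled human hepatocytes (10 mixed-sex donors per pool, three lots), adhered overnight, then 10 μM substrate or vehicle (0.1% DMSO) for 24 or 48 h in InVitroGRO CP medium. Medium extracted with 50% acetonitrile, dried, reconstituted in methanol; uHPLC-Orbitrap MS/MS for monooxygenated metabolites, high-resolution MS for O-glucuronide.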
# [14] = Drug metabolism in C57BL/6J mouse primary hepatocytes assessed as Cytochrome P450-mediated formation of 12-OHD2NVP at 10 uM incubated for 24 hrs by uHPLC-MS analysis; assay type: ADME, cell-based; method in brief: as §2
# [15] = tested on: Hepatocyte; test: Induction of change in Acot13 protein expression in C57BL/6J mouse primary hepatocytes at 400 uM incubated for 8 hrs by relative-quantitation label-free proteomics analysis relative to NVP; assay type: cell-based
# Method in brief: as §1, with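 “Fresh primary” for “Cryoplateable pooled human”, “from male C57BL/6J mice aged 8–13 weeks,” for “(10 mixed-sex donors per pool; three pools),”, “(400” for “(10”, “(0.2%” for “(0.1%”, “8” for “48”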
# [16] = tested on: Cytochrome P450; test: Drug metabolism in human liver microsomes assessed as Cytochrome P450-mediated formation of 3-OHNVP formation at 5 to 400 uM in presence of NADPH regenerating reagents by uHPLC-MS/MS analysis; assay type: ADME
# Method in brief: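 Pooled human liver microsomes (2.5 mg/mL) with NADPH-regenerating system, substrate 5–400 μM, 30 min at 37 °C, 0.1% DMSO (0.2% at 400 μM); 2- and 3-OH metabolites by uHPLC-MS/MS Orbitrap; three replicates, mean ± SD.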
# [17] = tested on: Hepatocyte; test: Induction of change in 5-Mar protein expression in C57BL/6J mouse primary hepatocytes at 400 uM incubated for 8 hrs by relative-quantitation label-free proteomics analysis relative to NVP; assay type: cell-based
# Method in brief: as §1, with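 “Fresh primary” for “Cryoplateable pooled human”, “from male C57BL/6J mice aged 8–13 weeks,” for “(10 mixed-sex donors per pool; three pools),”, “(400” for “(10”, “(0.2%” for “(0.1%”, “8” for “48”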
# [18] = tested on: Hepatocyte; test: Induction of change in RBM39 protein expression in human primary hepatocytes at 10 uM incubated for 48 hrs by relative-quantitation label-free proteomics analysis relative to NVP; assay type: cell-based; method in brief: as §1
# [19] = target: Cytochrome P450 2C9 (Homo sapiens, UniProt P11712); test: Drug metabolism assessed as human CYP2C9-mediated formation of 12-OHNVP at 10 uM pre-incubated for 30 mins followed by addition of NADPH regenerating reagents by uHPLC-MS analysis; assay type: ADME; settings: recombinant enzyme
# Sequence of Cytochrome P450 2C9 (P11712 whole entry): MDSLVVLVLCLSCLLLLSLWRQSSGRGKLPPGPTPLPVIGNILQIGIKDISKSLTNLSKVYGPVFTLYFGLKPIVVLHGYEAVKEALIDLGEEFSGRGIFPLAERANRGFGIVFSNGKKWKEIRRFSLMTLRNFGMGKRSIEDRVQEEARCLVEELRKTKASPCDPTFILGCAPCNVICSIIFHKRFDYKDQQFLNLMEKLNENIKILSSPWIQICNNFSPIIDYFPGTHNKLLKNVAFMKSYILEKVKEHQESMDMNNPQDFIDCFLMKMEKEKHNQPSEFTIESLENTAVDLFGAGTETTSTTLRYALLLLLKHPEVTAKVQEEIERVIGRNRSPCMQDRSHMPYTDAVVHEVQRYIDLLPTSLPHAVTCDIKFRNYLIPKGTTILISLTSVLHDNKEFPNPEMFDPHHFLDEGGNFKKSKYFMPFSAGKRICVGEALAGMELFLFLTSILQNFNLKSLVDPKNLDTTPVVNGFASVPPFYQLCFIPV
# Method in brief: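 Insect-cell microsomes with single cDNA-expressed human P450 (100 nM) in 0.1 M potassium phosphate; 10 μM substrate prewarmed 5 min at 37 °C with NADPH-regenerating system, reaction started by adding microsomes; 30 min at 37 °C, 0.1% DMSO. Stopped, dried, reconstituted in methanol; triple-quadrupole SRM (12-OH 283.1→223.0, 2-OH 283.1→160.9, 3-OH 283.1→241.9), peak height; three replicates, mean ± SD.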
# [20] = tested on: Hepatocyte; test: Induction of change in CARS2 protein expression in human primary hepatocytes at 10 uM incubated for 48 hrs by relative-quantitation label-free proteomics analysis relative to NVP; assay type: cell-based; method in brief: as §1
# [21] = Drug metabolism in C57BL/6J mouse primary hepatocytes assessed as O-GlucNVP metabolite formation at 10 uM incubated for 24 hrs by uHPLC-MS analysis; assay type: ADME, cell-based, Hepatocyte; method in brief: as §2
smiles,measurement,setting,value
[2H]C([2H])([2H])c1ccnc2c1NC(=O)c1cccnc1N2C1CC1,fold change (FC),[1],-1.28
same,fold change (FC),[2],-2.73
same,fold change (FC),[3],-1.66
same,Drug metabolism,[4],Metabolite_Detected
same,Drug metabolism,[5],Metabolite_Detected
same,Kcat/Km,[6],9.2 M⁻¹ min⁻¹
same,fold change (FC),[7],1.4
same,fold change (FC),[8],-2.05
same,fold change (FC),[9],8.32
same,fold change (FC),[10],1.6
same,fold change (FC),[11],2.06
same,Drug metabolism,[12],Metabolite_Detected
same,Drug metabolism,[13],Metabolite_Notdetected
same,Drug metabolism,[14],Metabolite_Detected
same,fold change (FC),[15],-1.97
same,Drug metabolism,[16],Metabolite_Detected
same,fold change (FC),[17],-2.14
same,fold change (FC),[18],1.7
same,Drug metabolism,[19],Metabolite_Detected
same,fold change (FC),[20],1.85
same,Drug metabolism,[21],Metabolite_Detected
